{"data": "Results pooled from the literature", "ALK": "ALK tyrosine kinase receptor (ALK, Homo sapiens, UniProt Q9UM73)", "SIRT6": "NAD-dependent protein deacylase sirtuin-6 (SIRT6, Homo sapiens, UniProt Q8N6T7)", "MAPK10": "Mitogen-activated protein kinase 10 (MAPK10, Homo sapiens, UniProt P53779)", "CTSB": "Cathepsin B (CTSB, Homo sapiens, UniProt P07858)", "note": "Lines come from different studies, so protocols differ. pIC50: −log10 of the molar value."}
{"Compound": "O=C(Oc1cc(O)cc2c1C[C@@H](OC(=O)c1cc(O)c(O)c(O)c1)[C@@H](c1cc(O)c(O)c(O)c1)O2)c1cc(O)c(O)c(O)c1", "target": "Receptor-type tyrosine-protein phosphatase C (PTPRC, Homo sapiens, UniProt P08575)", "observed": "enzyme activity", "action": "inhibitor", "technique": "fluorescence", "pIC50": 6.30}
{"Compound": "Cc1cccc(-c2cc(C)n[nH]2)c1", "target": "ALK", "observed": "enzyme activity", "action": "inhibitor", "technique": "TR-FRET", "pIC50": 3.64}
{"Compound": "COc1ccc(Sc2ccc(CONC(=O)c3ccc(C(N)=O)cc3)cc2C(F)(F)F)cc1", "target": "SIRT6", "observed": "enzyme activity", "action": "inhibitor", "technique": "fluorescence", "pIC50": 5.83}
{"Compound": "Nc1nonc1-n1cc(C(=O)N/N=C/c2ccccc2C(=O)O)nn1", "target": "SIRT6", "observed": "enzyme activity", "action": "inhibitor", "technique": "fluorescence", "pIC50": 4.23}
{"Compound": "CC(C)c1ccc(NC(=O)CCc2nc(O)c3c4c(sc3n2)CCC4)cc1", "target": "Pantothenate kinase 1 (Homo sapiens, UniProt Q8TE04)", "observed": "enzyme activity", "action": "inhibitor", "technique": "ATP luminescence", "pIC50": 7.70}
{"Compound": "COc1ccc2c(Oc3ccc4c(C(=O)Nc5ccccc5N)cccc4c3)ccnc2c1", "target": "MAPK10", "observed": "enzyme activity", "action": "inhibitor", "pIC50": "< 6.30"}
{"Compound": "COc1cc(/C=N/n2c(C)nc3ccc(C)cc3c2=O)cc([N+](=O)[O-])c1O", "target": "CTSB", "observed": "enzyme activity", "action": "inhibitor", "pIC50": 3.97}
{"Compound": "NC(=O)c1ccc(C(=O)NOCc2ccc(Sc3ccccc3)c(C(F)(F)F)c2)cc1", "target": "SIRT6", "observed": "enzyme activity", "action": "inhibitor", "technique": "fluorescence", "pIC50": 5.79}
{"Compound": "CSc1nc(C)c(-c2ccnc(NC3CCOCC3)c2)[nH]1", "target": "MAPK10", "observed": "enzyme activity", "action": "inhibitor", "technique": "ELISA", "pIC50": 5.58}
{"Compound": "N[C@@H](CC(=O)N1CCN(C(c2ccc(F)cc2)c2ccc(F)cc2)CC1)C(=O)N1Cc2ccccc2C1", "target": "Dipeptidyl peptidase 9 (DPP9, Homo sapiens, UniProt Q86TI2)", "observed": "enzyme activity", "action": "inhibitor", "pIC50": 6.49}
{"Compound": "CC(=O)Nc1ccc(C(=O)NOCc2ccccc2)cc1", "target": "SIRT6", "observed": "enzyme activity", "action": "inhibitor", "technique": "fluorescence", "pIC50": 3.66}
{"Compound": "COc1cccc(-c2cc(C)[nH]n2)c1", "target": "ALK", "observed": "enzyme activity", "action": "inhibitor", "technique": "TR-FRET", "pIC50": 3.77}
{"Compound": "c1ccc(Nc2ccc3c(n2)[nH]c2ccccc23)cc1", "target": "ALK", "observed": "enzyme activity", "action": "inhibitor", "technique": "ELISA", "pIC50": "< 5.00"}
{"Compound": "C=CC(=O)Nc1ccc(N2CCC[C@@H](Nc3ncc(Cl)c(-c4c[nH]c5ccccc45)n3)C2)cc1C", "target": "Cyclin-dependent kinase 2, with cyclin A (CDK2, Homo sapiens, UniProt P24941)", "observed": "enzyme activity", "action": "inhibitor", "technique": "FRET", "pIC50": 5.96}
{"Compound": "NC(=O)c1ccc(C(=O)NOCc2ccc(Sc3ccc(N)cc3)c(C(F)(F)F)c2)cc1", "target": "SIRT6", "observed": "enzyme activity", "action": "inhibitor", "technique": "fluorescence", "pIC50": 5.74}
{"Compound": "Cc1cc(-c2ccncc2)n[nH]1", "target": "ALK", "observed": "enzyme activity", "action": "inhibitor", "technique": "TR-FRET", "pIC50": 3.62}
{"Compound": "Cc1ccc(C(=O)Nc2ccc(Oc3cc4cnn(C)c4cc3-c3cn[nH]c3)c(F)c2)c(=O)n1-c1ccc(F)cc1", "target": "Angiopoietin-1 receptor (TEK, Homo sapiens, UniProt Q02763)", "observed": "enzyme activity", "action": "inhibitor", "technique": "radiometric", "pIC50": 8.40}
{"Compound": "CN(Cc1ccc(NC(=O)C2=Cc3cc(-c4ccc(OCCCF)cc4)ccc3CCC2)cc1)C1CCOCC1", "target": "C-C chemokine receptor type 2 (CCR2, Homo sapiens, UniProt P41597)", "observed": "ligand displacement", "technique": "radioligand", "notes": "cell membranes", "pIC50": 6.93}
{"Compound": "N#Cc1ccccc1CONC(=O)c1ccc(C(N)=O)cc1", "target": "SIRT6", "observed": "enzyme activity", "action": "inhibitor", "technique": "fluorescence", "pIC50": 4.28}
{"Compound": "COc1cc(NCC(=O)Nn2c(C)nc3ccc(Cl)cc3c2=O)cc(OC)c1OC", "target": "CTSB", "observed": "enzyme activity", "action": "inhibitor", "pIC50": 4.15}
{"Compound": "NC(=O)c1ccc(C(=O)NOCc2ccc(Sc3ccccc3)cc2)cc1", "target": "SIRT6", "observed": "enzyme activity", "action": "inhibitor", "technique": "fluorescence", "pIC50": 5.75}
{"Compound": "CNC(=O)c1cc2c(Oc3ccc(NC(=O)C4(C(=O)Nc5ccc(F)cc5)CC4)cc3)ccnc2cc1OC", "target": "Vascular endothelial growth factor receptor 3 (FLT4, Homo sapiens, UniProt P35916)", "observed": "enzyme activity", "action": "inhibitor", "technique": "radiometric", "pIC50": 8.22}
